Measured values published in ChEMBL document CHEMBL1158474, “Focus on the controversial activation of human iNKT cells by 4-deoxy analogue of KRN7000” (J Med Chem, 2009).
The source made the active and inactive calls.

Tests used:
[1] = test system: Mus musculus; assay: Regulation of immune response in C57BL/6J mouse assessed as induction of NKT cell cytokine response-related IL2 secretion at 10 to 1000 ug/kg, ip after 2 hrs by ELISA; type: functional, organism-based
[2] = test system: Mus musculus; assay: Regulation of immune response in C57BL/6J mouse assessed as induction of NKT cell cytokine response-related IL4 secretion at 100 ug/kg, ip after 4 hrs by ELISA; type: functional, organism-based
Procedure, shortened: (§1)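 Mice were given glycolipid ip at 10, 50, 100 or 1000 μg/kg. Cytokine release kinetics (TNF-α, IL-4, IFN-γ) were followed over time after injection, with sampling that included 4 h and 18 h. Groups were compared statistically (P < 0.05 threshold).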

[3] = test system: Mus musculus; assay: Regulation of immune response in C57BL/6J mouse assessed as induction of NKT cell cytokine response-related IL2 secretion at 10 to 1000 ug/kg, ip after 14 hrs by ELISA; type: functional, organism-based
[4] = test system: iNKT; assay: Effect on immune response in human iNKT cells stimulated by antigen-presenting CD1d-transfected human HeLa cells assessed as induction of IFN-gamma release by ELISA; type: functional, cell-based
Procedure, shortened: (§2)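 A human Vα24 iNKT cell line was stimulated for 6 h by CD1d-transfected HeLa cells loaded overnight with increasing glycolipid concentrations. Before loading, the glycolipid was solubilized in DMSO for a couple of hours at 37 °C. Supernatant TNF-α was measured by a cellular assay, and IFN-γ and IL-4 by ELISA. Triplicates were run, and one representative of three experiments is shown. EC50 values were given as mean ± SD.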

[5] = test system: Mus musculus; assay: Regulation of immune response in C57BL/6J mouse assessed as induction of NKT cell cytokine response-related IFN-gamma secretion at 10 to 1000 ug/kg, ip after 2 hrs by ELISA; type: functional, organism-based
[6] = test system: Mus musculus; assay: Regulation of immune response in C57BL/6J mouse assessed as induction of NKT cell cytokine response-related IFN-gamma secretion at 10 to 1000 ug/kg, ip after 14 hrs by ELISA; type: functional, organism-based
[7] = test system: Mus musculus; assay: Regulation of immune response in C57BL/6J mouse assessed as induction of NKT cell cytokine response-related IFN-gamma secretion at 100 ug/kg, ip after 18 hrs by ELISA; type: functional, organism-based; procedure, shortened: as §1
[8] = test system: Mus musculus; assay: Regulation of immune response in C57BL/6J mouse assessed as induction of NKT cell cytokine response-related TNFalpha secretion at 100 ug/kg, ip after 4 hrs by ELISA; type: functional, organism-based; procedure, shortened: as §1
[9] = test system: iNKT; assay: Effect on immune response in human iNKT cells stimulated by antigen-presenting CD1d-transfected human HeLa cells assessed as induction of TNFalpha release by MTT assay; type: functional, cell-based; procedure, shortened: as §2
[10] = test system: iNKT; assay: Effect on immune response in human iNKT cells stimulated by antigen-presenting CD1d-transfected human HeLa cells assessed as induction of IL4 release by ELISA; type: functional, cell-based; procedure, shortened: as §2

CCCCCCCCCCCCCCCCCCCCCCCCCC(=O)N[C@@H](CO[C@H]1O[C@H](CO)[C@H](O)[C@H](O)[C@H]1O)C(O)[C@H](O)CCCCCCCCCCCCCC (single isomer, unassigned) [RGI-7000]
Activity [1]: Active
Activity [2]: Active
Activity [3]: Active
Activity [4]: Active
Activity [5]: Active
Activity [6]: Active
Activity [7]: Active
Activity [8]: Active
EC50 [9]: 5 nM
Activity [10]: Active
